Bioassay records from PubChem.
Most compounds without a hit are left out; they make up all but 1.3% or so of the library.
G6PDH CS: L. mesenteroides G6PDH inhibition counter-screen; 200,000 compounds, 0.12% hits; Purified L. mesenteroides G6PDH, diaphorase/resazurin coupled fluorescence, 45 min; inhibition, % at 5 µM; in the data active = inhibition above about 50%
HKDC1 inhibitor: HKDC1 (human) hexokinase inhibition; recombinant HKDC1, G6PDH/diaphorase resazurin coupled fluorescence; inhibition, % at 20 µM; AID 493160; 340,000 compounds, 0.16% hits;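 active = inhibition above about 35% when tested at 20 µM, limit read from the data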;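 note: plate controls were DMSO wells with enzyme for no effect and DMSO wells lacking enzyme for full effect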
Target sequence (Q2TB90 whole entry, looked up): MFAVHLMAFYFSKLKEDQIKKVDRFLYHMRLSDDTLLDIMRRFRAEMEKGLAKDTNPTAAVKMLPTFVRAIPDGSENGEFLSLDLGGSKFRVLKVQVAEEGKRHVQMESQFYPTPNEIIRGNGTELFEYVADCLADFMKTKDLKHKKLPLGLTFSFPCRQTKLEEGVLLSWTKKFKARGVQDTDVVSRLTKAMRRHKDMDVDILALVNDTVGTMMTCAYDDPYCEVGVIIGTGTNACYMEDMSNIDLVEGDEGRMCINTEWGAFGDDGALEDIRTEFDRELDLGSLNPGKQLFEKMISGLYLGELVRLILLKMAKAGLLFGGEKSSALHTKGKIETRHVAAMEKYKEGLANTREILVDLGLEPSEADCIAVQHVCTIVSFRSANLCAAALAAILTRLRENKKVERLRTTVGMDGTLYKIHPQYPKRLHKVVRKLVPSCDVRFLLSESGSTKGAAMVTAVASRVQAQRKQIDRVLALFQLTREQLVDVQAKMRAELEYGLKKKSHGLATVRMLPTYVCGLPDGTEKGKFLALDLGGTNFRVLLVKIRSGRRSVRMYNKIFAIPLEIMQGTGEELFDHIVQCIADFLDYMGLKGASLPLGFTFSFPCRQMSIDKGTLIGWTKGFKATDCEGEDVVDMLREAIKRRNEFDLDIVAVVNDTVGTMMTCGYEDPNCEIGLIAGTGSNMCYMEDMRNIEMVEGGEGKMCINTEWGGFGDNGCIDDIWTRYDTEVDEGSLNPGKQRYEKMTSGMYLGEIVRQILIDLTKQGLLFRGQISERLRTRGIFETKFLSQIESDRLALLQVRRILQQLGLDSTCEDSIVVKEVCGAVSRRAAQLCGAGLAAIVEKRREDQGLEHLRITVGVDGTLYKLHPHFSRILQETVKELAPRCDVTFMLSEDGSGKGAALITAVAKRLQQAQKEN
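Test system: Recombinant HKDC1 (HK5) hexokinase enzyme, produced in-house | Input: HKDC1 at 5 µg/mL | Buffer or medium: Tris pH 8.0 buffer with MgCl2, Tween-20, BSA, BME | Schedule: 90 min reaction incubation at room temperature, dark | Technique: Resazurin-to-resorufin fluorescence via G6PDH and diaphorase coupling, 525/613 nm | Controls: DMSO wells with and without enzyme mix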
Diaphorase act: diaphorase activation or chemical reduction counter-screen; Diaphorase/resazurin coupled assay, resorufin fluorescence, 16 min; stronger effect = higher value; 1 = vehicle wells, 0 = NADH-free wells; activation factor at 20 µM; 190,000 compounds, 0.005% hits;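 active = diaphorase activity raised at least twofold by the compound at 20 µM; inactive = activation factor below 2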
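System – purified diaphorase enzyme from Clostridium kluyveri · Input – enzyme 0.07 U/mL final · Also added – final NADH 0.114 mM, resazurin 0.1 mM · Measured by – fluorescence of resorufin, 544 nm excitation, 590 nm emission · Timing – 16 min enzyme reaction, ambient temperature · Measure – resorufin increase flagging diaphorase activators or reducers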
Diaph inh CS: diaphorase inhibition or chemical oxidation counter-screen; diaphorase resazurin-to-resorufin fluorescence, NADH, 16 min; bacterial (C. kluyveri) enzyme, not human; inhibition, % at 20 µM; 190,000 compounds, 0.69% hits;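 active = primary screen inhibition at 20 µM above a set limit, cut at about 50% in these data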;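 note: plate controls were DMSO with full reaction for no effect and wells lacking NADH for full effect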
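System: Diaphorase enzyme from Clostridium kluyveri | Amount: Enzyme working solution with 0.14 U/mL diaphorase | Benchmarks: No-NADH positive control and DMSO neutral control | Signal: Fluorescence of resorufin formed from resazurin, Ex 544/Em 590 nm | Schedule: 16-min room-temperature incubation before reading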
PfGluPho inh: PfG6PD (Plasmodium falciparum) enzyme inhibition. 350,000 compounds, 0.78% hits. inhibition, % at 20 µM. PfGluPho enzyme, NADPH resazurin-diaphorase fluorescence;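 active = inhibition reaching at least a set limit at 20 µM in the primary screen, cut at about 59% in these data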;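 note: 0% = DMSO wells with substrate and 100% = DMSO wells lacking glucose-6-phosphate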
PfGluPho conf: PfG6PD inhibition, single-dose confirmed | shares compounds with PfGluPho inh | recombinant PfGluPho, NADPH-diaphorase-resazurin fluorescence | AID 504753 | 2,400 compounds, 34% hits | inhibition, % at 20 µM;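 active = inhibition of at least 50% at 20 µM in any single replicate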;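 note: 0% = DMSO with substrate and 100% = DMSO lacking glucose-6-phosphate substrate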
Diaphorase 10uM: inhibits diaphorase or oxidizes, flagging false PfG6PD hits | inhibition, % at 20 µM | 820 compounds, 39% hits | shares compounds with PfGluPho inh | AID 504862 | diaphorase-coupled resazurin reduction, fluorescence, NADPH 10 uM;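 active = average inhibition reaching 50% or more with the compound at 20 µM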;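 note: resorufin red fluorescence formed as diaphorase reduces resazurin using NADPH; 0% = DMSO with enzyme and 100% = DMSO without enzyme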
Diaph ctr 30uM: counter-screen for P. falciparum G6PD inhibitors: diaphorase inhibitors, oxidizers. Diaphorase/resazurin coupled assay, resorufin fluorescence, 30 uM NADPH. AID 504863. shares compounds with PfGluPho inh. inhibition, % at 20 µM. 820 compounds, 29% hits;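 active = inhibition averaging 50% or more, tested at 20 µM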;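 note: 0% = DMSO with enzyme and 100% = DMSO wells lacking diaphorase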
* hit, by the source's call; nt = not tested or not shown.

SMILES	G6PDH CS	HKDC1 inhibitor	Diaphorase act	Diaph inh CS	PfGluPho inh	PfGluPho conf	others
CC(C)c1ccc(C2CC(=O)N3CN(Cc4ccco4)CSC3=C2C#N)cc1 (centres undefined)	23.2	17.1	0.7	31.3	61.4*	16.4
COC(=O)c1scc(C)c1S(=O)(=O)Nc1ccc(C)cc1	nt	3.8	nt	nt	70.1*	20.8
CCOc1cc(CNc2ccc3c(c2)CCC3)ccc1O	-0.8	1.6	0.8	21.6	12.9	nt
CCSc1nc2c([nH]1)c(=O)n(C)c(=S)n2C	nt	-1.4	nt	nt	62.1*	40.9
CCCCCCn1c(=O)n2n(c1=O)[C@@H]1CN(S(=O)(=O)c3ccc(C)cc3)C[C@]1(O)[C@@H](OC(=O)NCc1ccccc1)C2	nt	nt	nt	nt	66.8*	-15.5
C(=C\c1ccco1)/c1ccc2ccccc2n1	nt	-0.7	nt	nt	66.2*	9.8
CC(Sc1nnnn1C)C(=O)Nc1ccccc1-c1ccccc1 (centres undefined)	-2.7	-6.8	0.9	6.3	-11.8	nt
CCN(CC(=O)Nc1ccc(NC(C)=O)cc1)C(=O)CCN1C(=O)C2CC=CCC2C1=O (centres undefined)	nt	3.0	nt	nt	1.1	nt
O=C(CNC(=O)c1ccccc1)NCC(=O)OCC(=O)c1ccc([N+](=O)[O-])cc1	-8.9	-9.1	0.9	14.8	59.1*	55.3*	Diaphorase 10uM=-17.6;Diaph ctr 30uM=-16.4
COc1ccc2ccccc2c1C1CC(=O)N2CN(Cc3ccco3)CSC2=C1C#N (centres undefined)	15.9	13.2	0.5	45.5	68.3*	42.0
CC(Cc1cccs1)NC(=O)Nc1ccc(Cl)c(Cl)c1 (centres undefined)	3.9	-0.3	0.9	8.9	14.6	nt
Cc1ccc(OCc2nnc(SCC(=O)Nc3sc(C)c(C)c3C#N)n2C)cc1	2.0	-6.5	0.9	5.7	-8.9	nt
CC(C)(C)c1cc(C(=S)N2CCN(CCO)CC2)cc(C(C)(C)C)c1O	29.9	-7.6	1	-0.1	60.0*	10.6
COc1ccc(CNC(=O)Cn2ccc([N+](=O)[O-])n2)cc1OC	nt	-4.4	nt	nt	-1.7	nt
O=S(=O)(Nc1ccc2c3c(cccc13)CC2)c1ccccc1	nt	nt	nt	nt	53.4	nt
CCOc1cc(C2CC(=O)NC(SCC)=C2C#N)ccc1O (centres undefined)	-1.3	0.9	0.8	22.6	2.0	nt
COc1cc(C2CC(=O)N3CN(Cc4ccco4)CSC3=C2C#N)ccc1OCc1ccccc1 (centres undefined)	14.4	13.5	0.5	45.3	60.3*	4.2
COC1=C(Br)C(=O)c2nc(C)ccc2C1=O	nt	nt	nt	nt	101.1*	73.7*	Diaphorase 10uM=46.2;Diaph ctr 30uM=37.2
Oc1ccc(Cc2ccccc2)c2cccnc12	nt	-29.5	nt	nt	-11.3	nt
COc1ccccc1-n1c(C)nc2cc(C(=O)NCCN3CCOCC3)ccc21	3.8	-9.0	1	4.6	-6.3	nt
N#CC1=C2SCN(Cc3ccccc3)CN2C(=O)CC1c1cccs1 (centres undefined)	42.4	10.3	0.7	34.1	70.9*	7.2
O=C(CNC(=O)c1ccccc1)NCC(=O)OCC(=O)c1ccc(F)cc1	9.8	-5.4	0.9	9.3	-10.5	nt
COc1ccc(/C=C/C(=O)NCC2COc3ccccc3O2)cc1OC (centres undefined)	9.7	2.4	1.1	-9.5	0.2	nt
O=C(c1ccc(Cl)cc1)c1ccc(CN2C(=O)c3ccccc3C2=O)o1	4.6	6.9	0.8	16.7	-2.2	nt
Cc1cc(C)nc(/N=C(\N)Nc2ccccc2-c2ccccc2)n1	12.2	-10.1	0.9	6.0	71.8*	55.3*	Diaphorase 10uM=52.1*;Diaph ctr 30uM=43.9
CCOC(=O)c1c(NC(=O)C2CCCO2)sc(C(=O)OC(C)(C)C)c1C (centres undefined)	-0.2	-5.0	0.9	12.5	63.1*	11.8
COC(=O)c1ccccc1NC(=S)N1CCOCC1	nt	-2.4	nt	nt	-14.9	nt
O=C(NCCS(=O)(=O)NC1CCCCC1)c1ccccc1	nt	-0.6	nt	nt	-13.2	nt
O=[N+]([O-])c1ccc2c(c1)Cc1cc(F)ccc1-2	nt	-7.5	nt	nt	-2.0	nt
Cc1ccc(-c2cn3c(=S)[nH]nc3s2)cc1	6.4	-29.9	0.6	35.7	65.0*	37.9
